How the values were obtained:
[1] = biological target: T1, Muscarinic acetylcholine receptor M3 (Homo sapiens, UniProt P20309); experiment: Antagonist activity against human M3 receptor expressed in CHO cells assessed as inhibition of acetylcholine-induced calcium mobilization by FLIPR; assay type: functional, cell-based; details: for Kb: read-out: pA2 (converted)
Target sequence in this assay (P20309 whole entry): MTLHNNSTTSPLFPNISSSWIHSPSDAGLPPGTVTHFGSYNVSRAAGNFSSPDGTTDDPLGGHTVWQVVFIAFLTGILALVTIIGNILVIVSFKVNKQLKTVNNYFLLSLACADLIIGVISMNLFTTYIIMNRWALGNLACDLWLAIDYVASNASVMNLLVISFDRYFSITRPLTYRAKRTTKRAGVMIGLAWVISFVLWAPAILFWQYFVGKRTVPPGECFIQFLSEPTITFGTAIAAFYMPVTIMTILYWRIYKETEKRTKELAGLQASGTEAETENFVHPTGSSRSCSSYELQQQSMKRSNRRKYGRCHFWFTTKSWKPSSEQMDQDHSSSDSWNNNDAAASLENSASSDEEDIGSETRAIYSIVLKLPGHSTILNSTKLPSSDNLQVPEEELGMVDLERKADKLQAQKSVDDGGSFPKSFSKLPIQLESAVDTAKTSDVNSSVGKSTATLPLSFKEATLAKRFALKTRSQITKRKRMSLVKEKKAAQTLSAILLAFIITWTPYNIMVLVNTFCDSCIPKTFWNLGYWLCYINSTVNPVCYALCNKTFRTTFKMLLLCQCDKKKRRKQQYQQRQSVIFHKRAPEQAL

Mus musculus [2] = experiment: Inhibition of methacholine-induced bronchoconstriction in dosed BALB/c mouse assessed as respiratory values at 5 ug, intranasal at 24 hrs; assay type: functional
Mus musculus [3] = experiment: Inhibition of methacholine-induced bronchoconstriction in dosed BALB/c mouse assessed as respiratory values at 50 ug, intranasal at 24 hrs; assay type: functional
[4] = biological target: T2, Muscarinic acetylcholine receptor M2 (Homo sapiens, UniProt P08172); experiment: Displacement of [3H]N-methyl Scopolamine from human muscarinic M2 receptor expressed in CHO cells by scintillation proximity assay; assay type: cell-based
T2 sequence (P08172 whole entry): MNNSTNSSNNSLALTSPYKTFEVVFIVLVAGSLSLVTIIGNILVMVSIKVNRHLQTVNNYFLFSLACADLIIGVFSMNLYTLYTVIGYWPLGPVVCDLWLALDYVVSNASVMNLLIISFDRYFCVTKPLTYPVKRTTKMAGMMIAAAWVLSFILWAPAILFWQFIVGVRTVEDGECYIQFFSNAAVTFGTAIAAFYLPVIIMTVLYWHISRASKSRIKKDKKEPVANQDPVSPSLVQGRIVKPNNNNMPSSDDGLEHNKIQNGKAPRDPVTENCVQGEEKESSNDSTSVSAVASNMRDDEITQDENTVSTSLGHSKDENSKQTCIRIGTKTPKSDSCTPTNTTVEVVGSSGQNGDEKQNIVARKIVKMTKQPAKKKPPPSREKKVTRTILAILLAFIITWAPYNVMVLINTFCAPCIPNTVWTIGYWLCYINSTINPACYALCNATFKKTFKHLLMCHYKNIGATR
Summary of the method: (§1)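 Scintillation proximity binding on membranes from CHO cells expressing human M1, M2 or M3 receptor, competing against 0.5 nM [3H]-N-methylscopolamine; Ki reported, mean of two or more independent assays.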

Mus musculus [5] = organism: Mus musculus; experiment: Bronchorelaxant activity in methacholine-induced BALB/c mouse bronchus contraction model assessed as time to 50% loss of maximum protection at 0.5 ug, intranasally; assay type: functional
Summary of the method: (§2)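 Balb/C mice (n = 4 per group) dosed intranasally (50 μL, 10% DMSO vehicle); challenged 0.25-48 h later with 30 mg/mL methacholine aerosol for 2 min; Penh recorded over next 5 min, as ratio of post-drug to pre-drug Penh; duration taken as time to 50% loss of maximum protection.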

Rattus norvegicus = experiment: (§3) Oral bioavailability in rat at 5.8 mg/kg; assay type: ADME, organism-based; details: in vivo, BLD = below limit of detection
Summary of the method: (§4)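 Rat oral dosing at 5.8 mg/kg; percent bioavailability determined from plasma levels, individual animal values listed because of variability.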

[6] = biological target: T1, Muscarinic acetylcholine receptor M3; experiment: Displacement of [3H]N-methyl Scopolamine from human muscarinic M3 receptor expressed in CHO cells by scintillation proximity assay; assay type: cell-based; summary of the method: as §1
Target sequence in this assay (P20309 whole entry): as the sequence (P20309 whole entry) above

[7] = biological target: T1, Muscarinic acetylcholine receptor M3; experiment: Antagonist activity at human muscarinic M3 receptor in human bronchus assessed as reversal time for 50% of carbachol-induced contraction to return to maximum relaxation at 10 nM; assay type: functional
Summary of the method: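 Human bronchial strips from primary, secondary or tertiary airways (autopsy) in organ baths on force-displacement transducers; preincubated 2 h with antagonist at 10 nM, then contracted with increasing carbachol. Antagonist then washed out, tissue superfused with carbachol-containing buffer and tension recovery followed over time; value is minutes to 50% reversal of antagonist blockade (Off t50).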
Target sequence in this assay (P20309 whole entry, looked up): as the sequence (P20309 whole entry) above

Mus musculus [8] = experiment: Bronchorelaxant activity in intranasally dosed BALB/c mouse bronchus assessed as inhibition of methacholine-induced contraction; assay type: functional
[9] = Systemic plasma clearance in rat at 2.5 mg/kg, iv; assay type: ADME, organism-based; parameters: dose 2.5 mg/kg, route intravenous
[10] = biological target: T1, Muscarinic acetylcholine receptor M3; experiment: Antagonist activity at human muscarinic M3 receptor in human bronchus assessed as potency against carbachol-induced contraction; assay type: functional; details: read-out: pA2 (converted)
Summary of the method: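 Human bronchial strips (primary, secondary or tertiary airways, obtained at autopsy) mounted in organ baths on force-displacement transducers; preincubated 2 h with antagonist, then given increasing carbachol concentrations; potency expressed as pA2.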
Target sequence in this assay (P20309 whole entry): as the sequence (P20309 whole entry) above

[11] = as §3; assay type: ADME, organism-based; details: in vivo; summary of the method: as §4
Mus musculus [12] = organism: Mus musculus; experiment: Bronchorelaxant activity in methacholine-induced BALB/c mouse bronchus contraction model assessed as time to 50% loss of maximum protection at 5 ug, intranasally; assay type: functional; summary of the method: as §2
[13] = biological target: T3, Muscarinic acetylcholine receptor M1 (Homo sapiens, UniProt P11229); experiment: Displacement of [3H]N-methyl Scopolamine from human muscarinic M1 receptor expressed in CHO cells by scintillation proximity assay; assay type: cell-based; summary of the method: as §1
T3 sequence (P11229 whole entry): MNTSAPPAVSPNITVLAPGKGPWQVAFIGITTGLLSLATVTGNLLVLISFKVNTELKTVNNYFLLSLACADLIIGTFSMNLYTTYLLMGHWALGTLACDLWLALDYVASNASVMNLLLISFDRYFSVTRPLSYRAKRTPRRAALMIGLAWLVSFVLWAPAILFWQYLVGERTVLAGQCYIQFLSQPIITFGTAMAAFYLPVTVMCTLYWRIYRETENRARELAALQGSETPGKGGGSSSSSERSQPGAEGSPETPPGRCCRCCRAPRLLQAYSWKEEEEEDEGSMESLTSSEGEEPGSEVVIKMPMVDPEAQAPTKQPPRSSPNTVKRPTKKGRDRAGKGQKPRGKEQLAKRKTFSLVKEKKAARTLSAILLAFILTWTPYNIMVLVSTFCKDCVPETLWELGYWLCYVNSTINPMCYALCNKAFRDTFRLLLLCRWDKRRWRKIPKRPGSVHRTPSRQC

[14] = Systemic plasma clearance in rat at 2.8 mg/kg, iv; assay type: ADME, organism-based; parameters: dose 2.8 mg/kg, route intravenous

Row | SMILES | IC50 [1] [nM] | Kb [1] [nM] | further results
1 | Cc1ccc(F)cc1C(O)(C[C@H]1C[C@H]2CC[C@@H](C1)[N+]2(C)C)c1cc(F)ccc1C | 37 |  | 
2 | C[N+]1(C)[C@@H]2CC[C@H]1C[C@@H](CC(O)(c1cc(F)cc(F)c1)c1cc(F)cc(F)c1)C2 | 112 |  | 
3 | C[N+]1(C)[C@@H]2CC[C@H]1C[C@@H](CC(CO)(c1ccccc1)c1ccccc1)C2 |  | 3.98 | 
4 | CN1[C@@H]2CC[C@H]1C[C@@H](CC(C(N)=O)(c1ccccc1)c1ccccc1)C2 | < 10 | 0.1 | inhibition (INH) (Mus musculus [2]): >10%
5 | CN1[C@@H]2CC[C@H]1C[C@@H](CCC(O)(c1ccccc1)c1ccccc1)C2 | 134 |  | 
6 | C[N+]1(C)[C@@H]2CC[C@H]1C[C@@H](CC(O)(c1ccsc1)c1ccsc1)C2 | 17 |  | 
7 | COc1ccc(C(O)(C[C@H]2C[C@H]3CC[C@@H](C2)[N+]3(C)C)c2ccc(OC)cc2)cc1 | > 10000 |  | 
8 | C[N+]1(C)[C@@H]2CC[C@H]1C[C@@H](CC(O)(c1ccc(Cl)cc1)c1ccc(Cl)cc1)C2 | 74 |  | 
9 | C[N+]1(C)[C@@H]2CC[C@H]1C[C@@H](C=C(c1ccccc1)c1ccccc1)C2.[Br-] | < 10 | 5.01 | inhibition (INH) (Mus musculus [3]): 76%
10 | C[N+]1(C)[C@@H]2CC[C@H]1C[C@@H](CC(O)(c1ccc(F)c(F)c1)c1ccc(F)c(F)c1)C2 | 290 |  | 
11 | C[N+]1(C)[C@@H]2CC[C@H]1C[C@@H](CC(O)(c1cccc(F)c1)c1cccc(F)c1)C2 | 11 | 10 | 
12 | C[N+]1(C)[C@@H]2CCC[C@H]1C[C@H](C=C(c1cccs1)c1cccs1)C2.[Br-] | < 10 | 1 | inhibition (INH) (Mus musculus [2]): 49%
13 | CN1[C@@H]2CC[C@H]1C[C@@H](CC(O)(c1ccccc1)c1ccccn1)C2 (some centres not stated) | 19 |  | 
14 | Cc1ccccc1C(=C[C@H]1C[C@H]2CC[C@@H](C1)[N+]2(C)C)c1ccccc1C.[Br-] | < 10 | 0.1 | inhibition (INH) (Mus musculus [2]): 91%
15 | C[N+]1(C)[C@@H]2CC[C@H]1C[C@@H](CC(C#N)(c1ccccc1)c1ccccc1)C2.[Br-] |  |  | Ki [4]: 0.17 nM; Time (Mus musculus [5]): >24 h; F (Rattus norvegicus): BLD; Ki [6]: 0.06 nM; TIME [7]: 1.42 h; ED50 (Mus musculus [8]): 0.01 µg; clearance [9]: 74 mL/min/kg; Kb [10]: 0.1 nM
16 | COc1ccccc1C(O)(C[C@H]1C[C@H]2CC[C@@H](C1)[N+]2(C)C)c1ccccc1OC | > 10000 |  | 

Row | SMILES | IC50 [1] [nM] | Kb [1] [nM] | further results
17 | C[N+]1(C)[C@@H]2CCC[C@H]1C[C@@H](CC(O)(c1cccs1)c1cccs1)C2.[I-] | < 10 | 2 | inhibition (INH) (Mus musculus [2]): 44%
18 | C[N+]1(C)[C@@H]2CC[C@H]1C[C@@H](CC(O)(c1cccc(Cl)c1)c1cccc(Cl)c1)C2 | 25 |  | 
19 | Cc1ccccc1C(O)(C[C@H]1C[C@H]2CC[C@@H](C1)[N+]2(C)C)c1ccccc1C.[Br-] | 10 | 5.01 | inhibition (INH) (Mus musculus [2]): 34%
20 | CN1[C@@H]2CC[C@H]1C[C@@H](CC(C#N)(c1ccccc1)c1ccccc1)C2 |  | 0.316 | 
21 | C[N+]1(C)[C@@H]2CC[C@H]1C[C@@H](C=C(c1cccs1)c1cccs1)C2.[Br-] | < 10 | 0.1 | Ki [4]: 0.73 nM; bioavailability [11]: 2.4%; Ki [6]: 0.45 nM; TIME [7]: 0.983 h; ED50 (Mus musculus [8]): 0.2 µg; Time (Mus musculus [12]): 24 h; Ki [13]: 0.38 nM; clearance [14]: 85 mL/min/kg; inhibition (INH) (Mus musculus [2]): 72%; Kb [10]: 1 nM
22 | CN1[C@@H]2CC[C@H]1C[C@@H](CC(O)(c1ccccc1)c1ccccc1)C2 | 973 |  | inhibition (INH) (Mus musculus [3]): >10%
23 | C[N+]1(C)[C@@H]2CC[C@H]1C[C@@H](CC(O)(c1ccccc1)c1ccccc1)C2.[Br-] |  |  | inhibition (INH) (Mus musculus [3]): 62%
24 | Cc1cc(C(O)(C[C@H]2C[C@H]3CC[C@@H](C2)[N+]3(C)C)c2csc(C)c2)cs1 | 65 |  | 
25 | Cc1ccccc1C(O)(C[C@H]1C[C@H]2CCC[C@@H](C1)[N+]2(C)C)c1ccccc1C | 23 |  | 
26 | C[N+]1(C)[C@@H]2CCC[C@H]1C[C@H](CC(O)(c1ccccc1)c1ccccc1)C2.[Br-] | < 10 | 1.58 | inhibition (INH) (Mus musculus [2]): 34%
27 | C[N+]1(C)[C@@H]2CC[C@H]1C[C@@H](CC(C(N)=O)(c1ccccc1)c1ccccc1)C2.[I-] | < 10 | 0.126 | inhibition (INH) (Mus musculus [2]): 90%
28 | CN1[C@@H]2CC[C@H]1C[C@@H](C(O)(c1ccccc1)c1ccccc1)C2 | 1500 |  | 
29 | Cc1c(F)cccc1C(O)(C[C@H]1C[C@H]2CC[C@@H](C1)[N+]2(C)C)c1cccc(F)c1C | 65 |  | 
30 | CCC(O)(C[C@H]1C[C@H]2CC[C@@H](C1)N2C)c1ccccc1 (some centres not stated) | 135 |  | 
31 | C[N+]1(C)[C@@H]2CC[C@H]1C[C@@H](CC(O)(c1cccs1)c1cccs1)C2.[Br-] | < 10 | 2.51 | inhibition (INH) (Mus musculus [2]): 19%
32 | CN1[C@@H]2CC[C@H]1C[C@@H](CC(O)(c1cccs1)c1cccs1)C2 | < 10 | 2.51 | inhibition (INH) (Mus musculus [3]): >10%

Reference: ChEMBL document CHEMBL1781884, “Design, synthesis, and structure-activity relationship of tropane muscarinic acetylcholine receptor antagonists” (J Med Chem, 2009)
